This is a sample that favours compounds with a hit; in the whole collection about 1.4% have one here.
GSK3beta inhib = inhibitors of human GSK3beta kinase | activity score (negative = inhibition), % at 10 µM | GST-GSK3beta kinase, ADP-Glo luminescence, 60 min; hits give low values | hit rate 0.038% among 300,000;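 active = more than half of replicate wells score below -50%, meaning over 50% inhibition versus plate controls; inconclusive = some replicates but at most half score below -50%; inactive = no replicate scores below -50%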;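 note: 0% = median DMSO wells and -100% = median GW8510 positive control wells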
Target sequence (P49841 whole entry, looked up): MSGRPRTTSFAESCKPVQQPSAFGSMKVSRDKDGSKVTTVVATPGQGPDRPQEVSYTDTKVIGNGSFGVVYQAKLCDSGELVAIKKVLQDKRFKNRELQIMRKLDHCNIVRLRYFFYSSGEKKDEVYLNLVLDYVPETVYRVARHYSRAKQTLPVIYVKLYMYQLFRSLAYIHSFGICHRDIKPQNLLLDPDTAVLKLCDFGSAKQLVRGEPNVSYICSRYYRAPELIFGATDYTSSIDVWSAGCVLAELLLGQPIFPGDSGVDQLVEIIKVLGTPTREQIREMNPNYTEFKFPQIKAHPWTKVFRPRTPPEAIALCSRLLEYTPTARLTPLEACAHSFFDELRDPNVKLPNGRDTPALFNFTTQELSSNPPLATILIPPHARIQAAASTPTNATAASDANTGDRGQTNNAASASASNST
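Test system: GST-tagged human GSK3beta kinase, cell-free; evaluation: activity score scaled between in-plate DMSO and GW8510 controls; measured by: ADP-Glo luminescence; incubation: 60 min reaction, RT; benchmarks: DMSO and 20 µM GW8510; reagent: peptide substrate plus 25 µM ATP (final); medium: Tris/MgCl2 kinase buffer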
GSIS activator = primary screen for activators of insulin secretion dependent on glucose, INS-1E cells, GLuc reporter luminescence | activation, % at 16.6 µM | hit rate 0.61% among 370,000 | AID 743287 | INS-1E GLuc reporter insulin secretion, 2-3 h;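 active = lowest replicate activation of at least 40%, so every replicate reaches that level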;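 note: 0% = median of neutral control wells and 100% = median of IBMX positive control wells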
GSK3 alpha inh = human GSK-3 alpha kinase inhibition | P49840 | ADP-Glo luminescence, 60 min | inhibition, % at 10 µM | hit rate 0.1% among 320,000 | AID 2650;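 active = more than half of replicates show inhibition above 20%; inconclusive = some but at most half of replicates above 20% inhibition; inactive = no replicate shows inhibition above 20%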;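 note: GST-tagged GSK-3 alpha with peptide substrate and 25 µM ATP; 0% = DMSO neutral wells and 100% = GW8510 positive control wells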
HIV Env fusion = HIV envelope-mediated fusion inhibition | inhibition, % at 12.3 µM | AID 651610 | hit rate 1.1% among 360,000 | HeLa-JRFL Env/CEM21 cell fusion, luciferase;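 active = mean replicate inhibition score of at least 50 and every replicate individually at or above 50; inconclusive = only one of the two criteria met; inactive = mean below 50 and not all replicates reaching 50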;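 note: 0% = plate neutral controls and 100% = maraviroc near 300 nM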
STK33 inh = inhibitors of human STK33 kinase; inhibition, % at 10 µM; hit rate 0.073% among 320,000; purified STK33, MBP phosphorylation, ADP-Glo luminescence;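 active = inhibition at or above 25%, using the most active replicate where run in duplicate; inactive = inhibition below 25%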
CDK5 inh = blocks human CDK5/p35 kinase activity. Recombinant CDK5/p35, ADP-Glo luminescence, 60 min. inhibition, % at 10 µM. AID 488839. hit rate 0.01% among 330,000;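 active = highest replicate inhibition of at least 50% and at least 75% of replicates reaching 50%; inconclusive = only one of the two criteria met; inactive = both criteria failed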;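 note: plate controls were DMSO neutral control for no effect and GW8510 at 10 µM for full effect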
* hit, by the source's call; ? = inconclusive; / = no result shown; [ ] = dose if it differs, or a comment.

SMILES	GSK3beta inhib	GSIS activator	GSK3 alpha inh	HIV Env fusion	STK33 inh	CDK5 inh
Cc1noc(C)c1NC(=O)N(C)C[C@H]1Oc2ccc(NC(=O)NC3CCCCC3)cc2CC(=O)N([C@H](C)CO)C[C@@H]1C	/	3	/	-6[16.7 µM]	/	/
COc1cc(C(=O)O)ccc1OCc1ccccc1	/	55*	/	-13	/	/
O=C1c2cccnc2C(Nc2cccc(F)c2)N1Cc1ccco1 (configuration not stated)	-2	70*	0	-118	0	1
C[C@@H]1CN([C@H](C)CO)C(=O)c2cc(NS(=O)(=O)c3ccc(F)cc3)ccc2O[C@@H]1CN(C)Cc1ccc(C(F)(F)F)cc1	/	-15	/	-10[16.7 µM]	/	/
CC(=O)N1CCN(C(=S)NCc2ccccc2)CC1	2	58*	-1	3	0	0
COc1ccc(NC(=O)Cn2cnc3c(cnn3-c3ccc(C)c(C)c3)c2=O)c(OC)c1	-2	97*	/	/	-2	0
CO[C@H]1CN(C)C(=O)c2ccc(NC(C)=O)cc2OC[C@H](C)N(Cc2nccs2)C[C@@H]1C	/	-9	/	/	/	/
COc1ccc2c3c([nH]c2c1)[C@@H](CO)N(C(=O)C1CCC1)CC31CN(C)C1	/	23	/	/	/	/
O=S(=O)(c1ccc(F)cc1)c1nc(-c2ccco2)oc1Nc1ccccc1	-25	1	1	66*	-1	-1
Cc1cc(C)c2oc(C(=O)N(Cc3ccc(F)cc3)C3CCS(=O)(=O)C3)cc(=O)c2c1 (configuration not stated)	1	63*	-1	-3	-2	-1
C[C@@H]1CN([C@H](C)CO)C(=O)c2cc(NS(=O)(=O)c3ccccc3)ccc2O[C@@H](C)CCCCO[C@H]1CN(C)S(=O)(=O)c1cccs1	/	-22	/	-34[16.7 µM]	/	/
COc1ccc(C(O)(C2CCCCC2)C(CN2CCOCC2)c2ccccc2)cc1 (configuration not stated)	0	-40	0	74*	0	-3
Cc1ccc(-c2nn(-c3ccccc3)cc2/C=N/O)cc1	-52*	-12	78*	-19	3	1
COCC(=O)Nc1ccc2c(c1)C(=O)N(C)[C@H]1CC[C@H](CC(=O)NCc3cccc(F)c3)O[C@@H]1CO2	/	8	/	/	/	/
COc1cc(OC)c(OC)cc1/C=N/n1c(C)nc2ccccc2c1=O	2	43*	-1	3	0	2
C[C@@H]1CN([C@@H](C)CO)C(=O)c2cccc(NS(=O)(=O)c3ccc(F)cc3)c2O[C@@H]1CN(C)Cc1ccc(C(F)(F)F)cc1	/	-11	/	58*[16.7 µM]	/	/
Cc1ccccc1CS(=O)(=O)c1nnc([C@H](Cc2ccccc2)NC(=O)OC(C)(C)C)o1	-1	45*	-3	/	-1	0
C[C@H](C(=O)N(C)C[C@@H]1OCc2ccccc2-c2ccccc2C(=O)N([C@@H](C)CO)C[C@@H]1C)c1ccccc1	/	-4	/	58*[16.7 µM]	/	/
C[C@H](CO)N1C[C@H](C)[C@@H](CN(C)Cc2ccc(Cl)c(Cl)c2)Oc2ccc(N(C)C)cc2C1=O	/	-32	/	58*[16.7 µM]	/	/
C[C@@H]1CN([C@H](C)CO)C(=O)c2cc(NC(=O)c3ccccc3)ccc2O[C@@H](C)CCCCO[C@@H]1CN(C)Cc1ccc(C(=O)O)cc1	/	7	/	21[16.7 µM]	/	/
CC1=CC(C)(C)N2C(=O)C3(SCC(=O)N3c3ccc(F)cc3)c3cc(C)cc1c32 (configuration not stated)	-3	-34	0	72*	0	-4
CC1(Cc2cccc(F)c2)C(=O)Nc2ccc(S(=O)(=O)NC3CCCCC3)cc21 (configuration not stated)	/	-17	/	58*	/	/
Nn1cnc2c(c1=O)C1(CCCCC1)Cc1ccccc1-2	2	2	4	32	0	-1
CC1(C(=O)Nc2ccc3c(c2)OCCO3)CCN1Cc1csc2ccccc12 (configuration not stated)	/	-11	/	25	/	/
CC(C)N1C(=O)N(c2cccc(Cl)c2)C(C)(O)CC1(C)C (configuration not stated)	0	64*	0	7	-1	-1
SMILES	GSK3beta inhib	GSIS activator	GSK3 alpha inh	HIV Env fusion	STK33 inh	CDK5 inh
O=c1[nH]c2c(s1)C(c1ccc(O)cc1)C1C3CCC(C3)C1S2 (configuration not stated)	3	-2	75*	-42	0	-2
C[C@@H]1CN([C@@H](C)CO)C(=O)c2cc(-c3ccc(C#N)cc3)cnc2O[C@@H]1CN(C)Cc1cncnc1	/	18	/	-5[16.7 µM]	/	/
COc1cc(OC)c(OC)cc1CCC(C)NC(=O)Cc1ccccc1 (configuration not stated)	-5	44*	-4	12	0	0
CC(C)C(=O)Nc1ccc(COc2ccccc2CN(Cc2ccccc2)C(=O)OC(C)(C)C)cc1	/	-3	/	13	/	1
CNC(=O)c1cc(Oc2ccc(NC(=O)Nc3ccc(Cl)c(C(F)(F)F)c3)cc2)ccn1	/	/	/	62*	/	/
C[C@@H]1CN(C)C(=O)Cc2cc([N+](=O)[O-])ccc2O[C@H]1CN(C)C(=O)OC(C)(C)C	/	0	/	/	/	/
CCOc1ccc(C(=O)Nc2ccc(NC(=O)c3cccs3)cc2)cc1[N+](=O)[O-]	2	104*	4	-164	-2	0
COC(=O)[C@H](Cc1ccc(O)cc1)NC(=O)Cn1cnc(C(=O)Nc2ccc(C)c(C)c2)n1	/	13	/	/	/	0
Cc1cccc(C(=O)N2CCC(=O)N(C(COCc3cccc(C(F)(F)F)c3)Cc3ccccc3)CC2)c1 (configuration not stated)	2	-55	2	26	1	0
CCOC(=O)c1c(C)[nH]c(C(C)=NNC(=O)c2cccs2)c1C	/	54*	-7	/	-1	1
O=C(CC1Sc2ccccc2NC1=O)NNc1ccc(Cl)cc1Cl (configuration not stated)	/	/	/	/	/	1
CC(OC(=O)c1ccc2c(c1)NC(=O)CS2)C(=O)c1ccc(F)cc1 (configuration not stated)	/	-51	-4	59*	2	1
CC(=O)N(C)C[C@@H]1Oc2cc(C#Cc3ccccn3)ccc2S(=O)(=O)N([C@H](C)CO)C[C@H]1C	/	-2	/	4[16.7 µM]	/	/
C=CCNc1nc(Nc2ccccc2F)nc(OCC)n1	4	19	-1	-12	1	1
COCc1cc(N2CCN(C(=O)OC(C)(C)C)C[C@H]2C)ccc1N1CCS(=O)(=O)CC1	/	-22	/	59*	/	/
COC(=O)c1ccc(C(=O)NC2CCCc3c2cnn3-c2ccc(C)c(C)c2)cc1 (configuration not stated)	3	-26	2	72*	1	1
CC(C)(C)c1ccc(OCCC(=O)Nc2ccc(N3CCOCC3)cc2N2CCOCC2)cc1	3	-73	2	69*	-1	-6
CC(C)NC(=O)Nc1cccc2c1O[C@H](CN(C)C(=O)Nc1ccc(F)cc1)[C@@H](C)CN([C@@H](C)CO)C2=O	/	-4	/	/	/	/
COc1cccc(NC(=O)c2ccccc2)c1	/	0	1	-47	2	0
C[C@@H]1CN([C@H](C)CO)S(=O)(=O)c2ccc(C#CC(C)(C)O)cc2O[C@H]1CN(C)C(=O)C1CC1	/	6	/	-45[16.7 µM]	/	/
COc1ccc(Nc2oc(COc3ccc(Cl)cc3)nc2C#N)cc1	0	/	-1	84*	-1	0
C[C@@H]1CN([C@@H](C)CO)C(=O)c2cccc(NS(=O)(=O)c3cccs3)c2O[C@@H]1CN(C)S(=O)(=O)c1ccccc1	/	-20	/	/	/	/
CN(C)S(=O)(=O)c1cccc(-n2sc3ccccc3c2=O)c1	/	65*	-1	-9	-1	3
